Screening results deposited in PubChem BioAssay by several laboratories.
An excerpt weighted towards active compounds, which were near 3.2% of everything screened.
Mcl1 Bid PPI = disrupts binding of human Mcl-1 to Bid peptide; TR-FRET Mcl-1/Bid-Dy647 peptide binding, 1536-well; inhibition, % at 21.7 µM; AID 1021; 220,000 tested, 0.97% active;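 active = compounds that cut the binding signal by more than half at the single screening dose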;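 also: His-tagged Mcl-1 with europium anti-His antibody binding Bid BH3 peptide; 0% = Mcl-1 plus peptide wells and 100% = peptide-only wells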
Mcl1-Noxa inh = disrupts binding of human Mcl-1 to Noxa peptide | AID 1022 | TR-FRET Mcl-1/Noxa peptide binding, 2 h | 220,000 tested, 1.5% active | Q07820 | inhibition, % at 21.7 µM;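 active = compounds that cut the protein-peptide binding signal by more than 50% relative to plate controls in a single-dose test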;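 also: His-tagged Mcl-1 with rhodamine Noxa BH3 peptide and terbium anti-His antibody; 0% = Mcl-1 plus Noxa peptide wells and 100% = peptide-only wells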
Hck-Nef inh = inhibitors of human Hck kinase activated by Nef | AID 463187 | inhibition, % at 20 µM | Recombinant Hck-YEEI plus Nef, Z-Lyte FRET kinase assay | P08631 | 220,000 tested, 0.68% active;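 active = Hck-Nef kinase inhibition above about 50%, limit read from the data; inactive = inhibition below that limit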;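 also: 0% = DMSO with Hck plus Nef and 100% = Hck alone without Nef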
Target sequence (P08631 whole entry, looked up): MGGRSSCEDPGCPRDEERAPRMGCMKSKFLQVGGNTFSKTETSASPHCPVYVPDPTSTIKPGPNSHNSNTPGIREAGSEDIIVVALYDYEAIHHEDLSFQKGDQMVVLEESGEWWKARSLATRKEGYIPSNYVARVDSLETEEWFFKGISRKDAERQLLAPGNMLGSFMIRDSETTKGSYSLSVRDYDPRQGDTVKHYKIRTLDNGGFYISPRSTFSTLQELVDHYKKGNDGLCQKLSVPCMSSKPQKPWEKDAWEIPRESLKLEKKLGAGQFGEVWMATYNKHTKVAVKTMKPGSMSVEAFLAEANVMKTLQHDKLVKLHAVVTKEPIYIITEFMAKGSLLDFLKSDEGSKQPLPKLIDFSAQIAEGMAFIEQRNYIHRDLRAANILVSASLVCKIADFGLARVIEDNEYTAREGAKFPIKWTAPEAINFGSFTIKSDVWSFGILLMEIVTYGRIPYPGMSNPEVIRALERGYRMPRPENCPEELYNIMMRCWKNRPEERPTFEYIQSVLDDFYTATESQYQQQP
Bim-Mcl-1 = inhibitors of Bim-Mcl-1 interaction, human; Q07820; Bead-based flow cytometry, Bim peptide-Mcl-1 binding; inhibition, % at 10 µM; 190,000 tested, 0.1% active; AID 1009; in the data active = inhibition above about 40%;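 also: 0% = no compound tracer wells and 100% = peptide blocker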
14-3-3 Bad inh = disrupts binding of bovine 14-3-3 zeta to phospho-Bad peptide; P63103; TR-FRET 14-3-3zeta/Dy647-pBad peptide displacement, 1 h; inhibition, % at 21.7 µM; 220,000 tested, 0.71% active;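 active = inhibition above about 70%, limit read from the data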;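 also: 0% = full 14-3-3 plus peptide FRET controls and 100% = background without 14-3-3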
Calb biofilm kill = mixture kills Candida albicans biofilm cells. inhibition, % at 7.6 µM. C. albicans biofilm persisters + clotrimazole, fluorescence viability; primary screen in compound mixtures of four per well. 120,000 tested, 0.02% active;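 active = inhibition above 30.3% in the primary screen of four-compound pools, then above 30% when the compound was retested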;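 also: compounds exposed to preformed 24 h biofilms for 48 h; 0% = untreated biofilm control and 100% = clotrimazole plus chlorhexidine kill blank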
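Probe or stimulus – Clotrimazole 50 µg/mL co-treatment · System – C. albicans biofilms · Schedule – 24 h biofilm formation, then 48 h compound exposure, 37 °C · Evaluation – percent inhibition of biofilm viability · Technique – 2-h Alamar Blue fluorescence, 535/590 nm excitation/emission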
An asterisk follows results filed as active; . = not tested or not shown; [ ] = another dose, or the depositor's remark.

SMILES	Mcl1 Bid PPI	Mcl1-Noxa inh	Hck-Nef inh	Bim-Mcl-1	14-3-3 Bad inh	Calb biofilm kill
COc1ccccc1N1CCN(c2nc3c(C)cccn3c(=O)c2C=O)CC1	-5.6	15.8	-1.3	2.0	-3.2	.
COc1cccc2cc(C(=O)NNC(=O)c3ccc(Br)cc3)c(=O)oc12	28.0	63.5*	18.9	1.0	59.4	14.0
CN1CCN(S(=O)(=O)c2ccc(N3CCN(C(c4ccccc4)c4ccccc4)CC3)nc2)CC1	-0.1	6.4	-0.7	0.0	-10.0	12.1
COc1cc(OC)cc(C(=O)NCC(=O)N2CCCCC2)c1	63.2*	13.3	2.7	0.0	-0.6	.
CN1/C(=C/C2CC(=O)N(c3cccc4ccccc34)C2=O)C(C)(C)c2ccccc21 (stereo not drawn)	-38.3	53.9*	-12.7	0.0	8.5	.
COc1ccccc1/C=c1\sc2nc(-c3ccco3)nn2c1=O	-27.0	73.6*	4.7	-2.0	-2.9	.
Cc1c2cnn(CC(=O)Nc3c(F)c(F)cc(F)c3F)c(=O)c2c(C)n1Cc1ccccc1F	-57.2	48.8	51.8*	-6.0	16.7	8.6
CC(=O)Nc1ccc2nc(NC(=O)c3ccc([N+](=O)[O-])s3)sc2c1	17.9	73.2*	25.1	.	-91.9	13.1
COc1cccc2cc(C(C)=O)c(=O)oc12	11.9	-7.5	3.6	-3.0	36.4	.
C=CCNC(=O)C1CC(=O)N(c2ccc(OCC(=O)Nc3ccccc3)cc2)C1 (stereo not drawn)	-1.2	-2.3	5.5	-3.0	0.0	.
COCCOC(=O)c1c(C)oc2ccc(OC(=O)c3ccc4c(c3)OCO4)cc12	-2.7	6.4	-0.8	-1.0	-3.4	.
COc1ccc(/C=N/NC(=O)C(Cc2c[nH]c3ccccc23)NC(=O)OCC(C)C)cc1[N+](=O)[O-] (stereo not drawn)	-51.9	-4.3	-1.4	0.0	3.7	.
COc1ccc(C(=O)NCc2nnc(SCC(=O)N3CCCCC3)o2)cc1OC	83.2*	5.3	1.4	0.0	-18.7	.
Cc1cc(C)cc(Oc2nn[nH]n2)c1	1.7	18.7	-0.6	9.0	70.7*	.
COc1ccc(CNS(=O)(=O)c2ccc(F)c(C(=O)Nc3ccc(OC)cc3)c2)cc1	-11.8	53.5*	-1.8	-2.0	-3.1	10.9
CCCOC(=O)c1sc2nc3c(cc2c1N)C(=O)CCC3	-26.7	-2.5	-0.5	0.0	15.1	.
CC(=O)Oc1cc2cccc(OC(C)=O)c(=O)c2c(OC(C)=O)c1OC(C)=O	-54.6	65.8*	12.7	3.0	74.8*	29.2
COc1cc(/C=C2/SC(N)=NC2=O)ccc1Oc1ccc([N+](=O)[O-])cc1[N+](=O)[O-]	67.3*	60.3*	21.7	-4.0	46.9	-5.8
CCn1c(CSc2nc3ccccc3s2)nnc1SCC(=O)c1ccc(O)c(O)c1	-99.0	61.6*	0.7	-1.0	-10.5	.
CCc1cc2c(C)cc(=O)oc2cc1Oc1ncccc1[N+](=O)[O-]	-1.4	8.0	13.2	1.0	9.8	10.9
O=C(NCc1ccco1)c1c2c(nc3ccccc13)CCC2	-40.7	102.4*	15.7	-3.0	.	.
COC(=O)Cn1cc(/C=N/NC(=O)COc2cccc3cccnc23)c2ccccc21	65.2*	28.5	11.6	0.0	45.5	7.2
CC(C)CCNC(=O)c1cc(-c2ccco2)nc2ccccc12	-21.0	4.8	6.6	1.0	2.6	.
O=C(c1cn(-c2ccccc2)nc1-c1ccncc1)n1nnc2ccccc21	.	.	32.2	.	.	.
COc1cc(/C=N/N(C)C)cc(Br)c1O	-146.3	24.9	17.0	.	3.8	2.3
SMILES	Mcl1 Bid PPI	Mcl1-Noxa inh	Hck-Nef inh	Bim-Mcl-1	14-3-3 Bad inh	Calb biofilm kill
CCOC(=O)c1ccc(N/N=C/c2cc(Br)cc([N+](=O)[O-])c2O)cc1	-6.5	60.7*	28.7	1.0	-6.4	15.2
O=C(Nc1nn[nH]n1)c1cccc(Oc2ccccc2)c1	-17.3	-9.7	-8.2	-4.0	10.7	.
O=C(CNC(=O)c1ccncc1)N/N=C/c1ccccn1	-10.0	11.0	12.1	-3.0	10.2	18.1
COc1cc(/C=C2/SC(=O)NC2=O)ccc1Oc1ccc([N+](=O)[O-])cc1[N+](=O)[O-]	-107.3	89.7*	51.5*	.	33.5	17.8
O=C(CSc1nc2nc(-c3cccs3)cc(C(F)(F)F)c2c(=O)[nH]1)Nc1ccc(F)c(F)c1	-44.2	-3.1	53.8*	0.0	0.5	11.1
O=C(CC1C(=O)NCCN1Cc1c(F)cccc1Cl)NCCCn1cccn1 (stereo not drawn)	-6.8	16.6	12.3	.	7.2	21.4
C=CCNC(=O)c1cc2c(=O)n3cc(C)ccc3nc2nc1NCC1CCCO1 (stereo not drawn)	-4.6	18.5	178.8*	-9.0	-7.7	16.9
NC1=NC(=O)/C(=C/c2cn(CCC(=O)O)nc2-c2ccc(Cl)cc2)S1	43.1	72.5*	4.7	-6.0	5.1	6.9
Cc1cccc(NC(=O)c2cc3c(s2)-c2c(C)cccc2OC3)n1	11.4	-158.0	87.0*	.	67.0	13.5
CS(=O)(=O)N(CC(=O)NCc1cccnc1)C1CCCCC1	2.6	-6.5	11.0	0.0	7.8	12.6
C(=N\NCc1ccccc1)/c1ccc2ncccc2c1	-106.4	19.7	29.9	.	-5.9	24.8
COc1ccc2sc3ccccc3c(=O)c2c1	-45.0	-118.6	15.2	1.0	-46.8	.
Cc1ccc(-n2nc3cc(C)c(N)cc3n2)cc1	-25.0	90.3*	-18.0	0.0	2.8	.
COc1cccc(-c2cc(=O)c3cc(NC(=O)c4ccc(N(C)C)cc4)ccc3[nH]2)c1	16.7	57.5*	-1.6	0.0	21.0	13.0
CCOC(=O)C1CCN(CC(=O)Nc2c(C(=O)OC)[nH]c3ccccc23)CC1	-32.8	12.6	2.7	-1.0	-10.1	.
O=c1c2ccccc2nc2c3ccccc3cnn12	0.7	-12.7	19.3	10.0	79.7*	3.5
CCCn1c(=N)c(C#N)cc2c(=O)n3cccc(C)c3nc21	4.0	15.1	31.8	0.0	-3.0	8.3
Cc1cc2nn(-c3cccc4ccccc34)nc2cc1N	0.2	42.4	13.6	20.0	20.2	.
O=C(NCc1ccncc1)C(=O)Nc1nc2ccccc2s1	-17.0	10.8	1.5	-6.0	-2.4	12.3
CCOC(=O)c1cccc(NC(=O)Nc2ccc3c(c2)C(=O)OC3)c1	-29.0	-35.8	27.1	.	1.3	9.8
NS(=O)(=O)c1ccc(CCN2C(=O)/C(=C\c3ccc(Cl)cc3)SC2=S)cc1	-24.0	14.0	4.7	-5.0	-10.3	13.2
CC(C)CC1(C)N=C(c2ccccc2)C(=S)N1 (stereo not drawn)	-64.3	-2.3	21.2	3.0	-9.5	18.6
CCN(CC)c1ccc(/C=C2\CCC(/C=C(\C#N)C(=O)Nc3ccccc3F)=C2N2CCOCC2)cc1	-8.4	24.9	-14.6	9.0	-1.6	14.5
